In brackets after ≈: the same amount, converted by molar mass.
Experiments:
Assay type in all cases: functional
[1] = tested on: Staphylococcus haemolyticus; experiment: Antimicrobial activity against methicillin-susceptible coagulase-negative Staphylococcus haemolyticus after 24 hrs by broth microdilution method
Summary of the method: (§1)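 Clinical isolates came from blood, body fluids, genital secretions, pus or sputum, identified conventionally or by Vitek. MICs were run by CLSI M7-A6 broth microdilution in Mueller-Hinton broth with 5 × 10^5 CFU/ml inoculum. Agents were twofold serially diluted, starting from 10% DMSO. Drug-free and uninoculated controls were included. Plates were incubated aerobically at 37°C for 24 h; MIC is the lowest concentration giving no visible growth.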

[2] = tested on: Staphylococcus epidermidis; experiment: Antimicrobial activity against methicillin-resistant coagulase-negative Staphylococcus epidermidis after 24 hrs by broth microdilution method; summary of the method: as §1
Mammaliicoccus sciuri [3] = experiment: Antimicrobial activity against methicillin-resistant coagulase-negative Staphylococcus sciuri assessed as resistant isolates after 24 hrs by broth microdilution method
Staphylococcus aureus [4] = experiment: Antimicrobial activity against methicillin-susceptible Staphylococcus aureus assessed as susceptible isolates after 24 hrs by broth microdilution method
Mammaliicoccus sciuri [5] = experiment: Antimicrobial activity against methicillin-susceptible coagulase-negative Staphylococcus sciuri assessed as susceptible isolates after 24 hrs by broth microdilution method
Summary of the method: (§2)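 Clinical isolates from blood, body fluids, pus, sputum or genital secretions, identified conventionally or by Vitek, were tested alongside ATCC 29213 and ATCC 12228 controls. CLSI M7-A6 broth microdilution in Mueller-Hinton broth used twofold dilutions from a 10% DMSO solution and 5 × 10^5 CFU/ml inoculum. Drug-free and uninoculated wells served as controls; incubation was aerobic at 37°C for 24 h. MIC was the lowest concentration with no visible growth.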

[6] = tested on: Staphylococcus epidermidis; experiment: Antimicrobial activity against methicillin-susceptible coagulase-negative Staphylococcus epidermidis assessed as susceptible isolates after 24 hrs by broth microdilution method
Staphylococcus aureus [7] = experiment: Bactericidal activity against methicillin-susceptible Staphylococcus aureus after 24 hrs by plate counting method
Summary of the method: (§3)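 Clinical staphylococcal isolates from patient body fluids, blood, genital secretions, pus or sputum; species by conventional methods or Vitek. Twofold dilutions in Mueller-Hinton broth, inoculum 5 × 10^5 CFU/ml, 37°C aerobic 24 h (CLSI M7-A6 microdilution). About 100 μl from each well without visible growth spread on MHA; 37°C 24 h. MBC = lowest concentration giving no growth on agar.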

Mammaliicoccus sciuri [8] = experiment: Antimicrobial activity against methicillin-susceptible coagulase-negative Staphylococcus sciuri after 24 hrs by broth microdilution method; summary of the method: as §1
Staphylococcus hominis [9] = experiment: Antimicrobial activity against methicillin-resistant coagulase-negative Staphylococcus hominis assessed as resistant isolates after 24 hrs by broth microdilution method
Staphylococcus aureus [10] = experiment: Antimicrobial activity against methicillin-resistant Staphylococcus aureus assessed as resistant isolates after 24 hrs by broth microdilution method
Staphylococcus hominis [11] = experiment: Bactericidal activity against methicillin-susceptible coagulase-negative Staphylococcus hominis after 24 hrs by plate counting method; summary of the method: as §3
Staphylococcus simulans [12] = experiment: Antimicrobial activity against methicillin-susceptible coagulase-negative Staphylococcus simulans assessed as susceptible isolates after 24 hrs by broth microdilution method; summary of the method: as §2
Staphylococcus simulans [13] = experiment: Bactericidal activity against methicillin-resistant coagulase-negative Staphylococcus simulans after 24 hrs by plate counting method; summary of the method: as §3
Staphylococcus hominis [14] = experiment: Antimicrobial activity against methicillin-susceptible coagulase-negative Staphylococcus hominis assessed as resistant isolates after 24 hrs by broth microdilution method
[15] = tested on: Staphylococcus haemolyticus; experiment: Bactericidal activity against methicillin-resistant coagulase-negative Staphylococcus haemolyticus after 24 hrs by plate counting method
[16] = tested on: Staphylococcus epidermidis; experiment: Bactericidal activity against methicillin-resistant coagulase-negative Staphylococcus epidermidis after 24 hrs by plate counting method
Staphylococcus aureus [17] = experiment: Bactericidal activity against methicillin-resistant Staphylococcus aureus after 24 hrs by plate counting method
[18] = tested on: Staphylococcus haemolyticus; experiment: Antimicrobial activity against methicillin-susceptible coagulase-negative Staphylococcus haemolyticus assessed as resistant isolates after 24 hrs by broth microdilution method
Mammaliicoccus sciuri [19] = experiment: Bactericidal activity against methicillin-susceptible coagulase-negative Staphylococcus sciuri after 24 hrs by plate counting method; summary of the method: as §3
Staphylococcus hominis [20] = experiment: Antimicrobial activity against methicillin-susceptible coagulase-negative Staphylococcus hominis assessed as susceptible isolates after 24 hrs by broth microdilution method
[21] = tested on: Staphylococcus epidermidis; experiment: Antimicrobial activity against methicillin-resistant coagulase-negative Staphylococcus epidermidis assessed as resistant isolates after 24 hrs by broth microdilution method
[22] = tested on: Staphylococcus haemolyticus; experiment: Antimicrobial activity against methicillin-resistant coagulase-negative Staphylococcus haemolyticus assessed as resistant isolates after 24 hrs by broth microdilution method
Staphylococcus aureus [23] = experiment: Antimicrobial activity against methicillin-susceptible Staphylococcus aureus assessed as resistant isolates after 24 hrs by broth microdilution method
Mammaliicoccus sciuri [24] = experiment: Antimicrobial activity against methicillin-susceptible coagulase-negative Staphylococcus sciuri assessed as resistant isolates after 24 hrs by broth microdilution method
Mammaliicoccus sciuri [25] = experiment: Bactericidal activity against methicillin-resistant coagulase-negative Staphylococcus sciuri after 24 hrs by plate counting method; summary of the method: as §3
[26] = tested on: Staphylococcus haemolyticus; experiment: Bactericidal activity against methicillin-susceptible coagulase-negative Staphylococcus haemolyticus after 24 hrs by plate counting method; summary of the method: as §3
[27] = tested on: Staphylococcus haemolyticus; experiment: Antimicrobial activity against methicillin-susceptible coagulase-negative Staphylococcus haemolyticus assessed as susceptible isolates after 24 hrs by broth microdilution method
[28] = tested on: Staphylococcus epidermidis; experiment: Bactericidal activity against methicillin-susceptible coagulase-negative Staphylococcus epidermidis after 24 hrs by plate counting method; summary of the method: as §3
Staphylococcus simulans [29] = experiment: Antimicrobial activity against methicillin-resistant coagulase-negative Staphylococcus simulans after 24 hrs by broth microdilution method; summary of the method: as §1
[30] = tested on: Staphylococcus epidermidis; experiment: Antimicrobial activity against methicillin-susceptible coagulase-negative Staphylococcus epidermidis after 24 hrs by broth microdilution method; summary of the method: as §1
[31] = tested on: Staphylococcus epidermidis; experiment: Antimicrobial activity against methicillin-susceptible coagulase-negative Staphylococcus epidermidis assessed as resistant isolates after 24 hrs by broth microdilution method
Mammaliicoccus sciuri [32] = experiment: Antimicrobial activity against methicillin-resistant coagulase-negative Staphylococcus sciuri after 24 hrs by broth microdilution method; summary of the method: as §1
[33] = tested on: Staphylococcus haemolyticus; experiment: Antimicrobial activity against methicillin-resistant coagulase-negative Staphylococcus haemolyticus after 24 hrs by broth microdilution method; summary of the method: as §1
Staphylococcus hominis [34] = experiment: Bactericidal activity against methicillin-resistant coagulase-negative Staphylococcus hominis after 24 hrs by plate counting method
Staphylococcus simulans [35] = experiment: Antimicrobial activity against methicillin-resistant coagulase-negative Staphylococcus simulans assessed as resistant isolates after 24 hrs by broth microdilution method
Staphylococcus hominis [36] = experiment: Antimicrobial activity against methicillin-resistant coagulase-negative Staphylococcus hominis after 24 hrs by broth microdilution method; summary of the method: as §1
Staphylococcus simulans [37] = experiment: Bactericidal activity against methicillin-susceptible coagulase-negative Staphylococcus simulans after 24 hrs by plate counting method; summary of the method: as §3
Staphylococcus hominis [38] = experiment: Antimicrobial activity against methicillin-susceptible coagulase-negative Staphylococcus hominis after 24 hrs by broth microdilution method; summary of the method: as §1
Staphylococcus aureus [39] = experiment: Antimicrobial activity against methicillin-resistant Staphylococcus aureus after 24 hrs by broth microdilution method; summary of the method: as §1
Staphylococcus simulans [40] = experiment: Antimicrobial activity against methicillin-susceptible coagulase-negative Staphylococcus simulans assessed as resistant isolates after 24 hrs by broth microdilution method
Staphylococcus aureus [41] = experiment: Antimicrobial activity against methicillin-susceptible Staphylococcus aureus after 24 hrs by broth microdilution method; summary of the method: as §1
Staphylococcus simulans [42] = experiment: Antimicrobial activity against methicillin-susceptible coagulase-negative Staphylococcus simulans after 24 hrs by broth microdilution method; summary of the method: as §1
[43] = Staphylococcus haemolyticus, 24 h
[44] = Staphylococcus epidermidis, 24 h

CC1(C)S[C@@H]2[C@H](NC(=O)[C@H](N)c3ccccc3)C(=O)N2[C@H]1C(=O)O [AMPICILLIN]
MIC50 [1]: 2 µg/mL (≈ 5.72 µM)
MIC90 [1]: 16 µg/mL (≈ 45.8 µM)
MIC50 [2]: 16 µg/mL (≈ 45.8 µM)
MIC90 [2]: 64 µg/mL (≈ 183 µM)
Activity (Mammaliicoccus sciuri [3]): 100%
Activity (Staphylococcus aureus [4]): 0%
Activity (Mammaliicoccus sciuri [5]): 0%
Activity [6]: 0%
MBC50 (Staphylococcus aureus [7]): 64 µg/mL (≈ 183 µM)
MBC90 (Staphylococcus aureus [7]): 128 µg/mL (≈ 366 µM)
MBC (Staphylococcus aureus [7]; Staphylococcus aureus, 24 h): 1 µg/mL (≈ 2.86 µM)
MIC50 (Mammaliicoccus sciuri [8]): 2 µg/mL (≈ 5.72 µM)
MIC90 (Mammaliicoccus sciuri [8]): 16 µg/mL (≈ 45.8 µM)
Activity (Staphylococcus hominis [9]): 100%
Activity (Staphylococcus aureus [10]): 100%
MBC50 (Staphylococcus hominis [11]): 4 µg/mL (≈ 11.4 µM)
MBC90 (Staphylococcus hominis [11]): 128 µg/mL (≈ 366 µM)
MBC (Staphylococcus hominis [11]; Staphylococcus hominis, 24 h): 1 µg/mL (≈ 2.86 µM)
Activity (Staphylococcus simulans [12]): 0%
MBC50 (Staphylococcus simulans [13]): 32 µg/mL (≈ 91.6 µM)
MBC90 (Staphylococcus simulans [13]): 256 µg/mL (≈ 733 µM)
MBC (Staphylococcus simulans [13]; Staphylococcus simulans, 24 h): > 2 µg/mL
Activity (Staphylococcus hominis [14]): 100%
MBC50 [15]: 32 µg/mL (≈ 91.6 µM)
MBC90 [15]: 256 µg/mL (≈ 733 µM)
MBC [15, 43]: > 2 µg/mL
MBC50 [16]: 32 µg/mL (≈ 91.6 µM)
MBC90 [16]: 256 µg/mL (≈ 733 µM)
MBC [16, 44]: > 2 µg/mL
MBC90 (Staphylococcus aureus [17]): 256 µg/mL (≈ 733 µM)
MBC (Staphylococcus aureus [17]; Staphylococcus aureus, 24 h): 32 µg/mL (≈ 91.6 µM)
Activity [18]: 100%
MBC50 (Mammaliicoccus sciuri [19]): 4 µg/mL (≈ 11.4 µM)
MBC90 (Mammaliicoccus sciuri [19]): 128 µg/mL (≈ 366 µM)
MBC (Mammaliicoccus sciuri [19]; Mammaliicoccus sciuri, 24 h): 1 µg/mL (≈ 2.86 µM)
Activity (Staphylococcus hominis [20]): 0%
Activity [21]: 100%
Activity [22]: 100%
Activity (Staphylococcus aureus [23]): 100%
Activity (Mammaliicoccus sciuri [24]): 100%
MBC50 (Mammaliicoccus sciuri [25]): 32 µg/mL (≈ 91.6 µM)
MBC90 (Mammaliicoccus sciuri [25]): 256 µg/mL (≈ 733 µM)
MBC (Mammaliicoccus sciuri [25]; Mammaliicoccus sciuri, 24 h): > 2 µg/mL
MBC50 [26]: 4 µg/mL (≈ 11.4 µM)
MBC90 [26]: 128 µg/mL (≈ 366 µM)
MBC [26, 43]: 1 µg/mL (≈ 2.86 µM)
Activity [27]: 0%
MBC50 [28]: 4 µg/mL (≈ 11.4 µM)
MBC90 [28]: 128 µg/mL (≈ 366 µM)
MBC [28, 44]: 1 µg/mL (≈ 2.86 µM)
MIC50 (Staphylococcus simulans [29]): 16 µg/mL (≈ 45.8 µM)
MIC90 (Staphylococcus simulans [29]): 64 µg/mL (≈ 183 µM)
MIC50 [30]: 2 µg/mL (≈ 5.72 µM)
MIC90 [30]: 16 µg/mL (≈ 45.8 µM)
Activity [31]: 100%
MIC50 (Mammaliicoccus sciuri [32]): 16 µg/mL (≈ 45.8 µM)
MIC90 (Mammaliicoccus sciuri [32]): 64 µg/mL (≈ 183 µM)
MIC50 [33]: 16 µg/mL (≈ 45.8 µM)
MIC90 [33]: 64 µg/mL (≈ 183 µM)
MBC50 (Staphylococcus hominis [34]): 32 µg/mL (≈ 91.6 µM)
MBC90 (Staphylococcus hominis [34]): 256 µg/mL (≈ 733 µM)
MBC (Staphylococcus hominis [34]; Staphylococcus hominis, 24 h): > 2 µg/mL
Activity (Staphylococcus simulans [35]): 100%
MIC50 (Staphylococcus hominis [36]): 16 µg/mL (≈ 45.8 µM)
MIC90 (Staphylococcus hominis [36]): 64 µg/mL (≈ 183 µM)
MBC50 (Staphylococcus simulans [37]): 4 µg/mL (≈ 11.4 µM)
MBC90 (Staphylococcus simulans [37]): 128 µg/mL (≈ 366 µM)
MIC50 (Staphylococcus hominis [38]): 2 µg/mL (≈ 5.72 µM)
MIC90 (Staphylococcus hominis [38]): 16 µg/mL (≈ 45.8 µM)
MIC50 (Staphylococcus aureus [39]): 16 µg/mL (≈ 45.8 µM)
MIC90 (Staphylococcus aureus [39]): 64 µg/mL (≈ 183 µM)
Activity (Staphylococcus simulans [40]): 100%
MIC50 (Staphylococcus aureus [41]): 32 µg/mL (≈ 91.6 µM)
MIC90 (Staphylococcus aureus [41]): 32 µg/mL (≈ 91.6 µM)
MIC50 (Staphylococcus simulans [42]): 2 µg/mL (≈ 5.72 µM)
MIC90 (Staphylococcus simulans [42]): 16 µg/mL (≈ 45.8 µM)
